Results from ChEMBL document CHEMBL1142455, “Synthesis and biological evaluation of immunosuppressive agent DZ2002 and its stereoisomers” (Bioorg Med Chem, 2008).
Calls of active or inactive are those of the source. The rule behind the calls is not given here.

Tests used:
[1] = Cytotoxicity against BALB/c mouse splenic lymphocytes co-cultured with C57BL/6 mouse splenic lymphocytes assessed as reduction of cell viability after 72 hrs; format: cell-based, Splenic lymphocyte; settings: BALB/c and C57BL/6, mouse
[2] = Inhibition of rabbit erythrocyte SAHase by DTNB-coupled assay; parameters: species or system Oryctolagus cuniculus
How it was run: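 SAHase hydrolytic activity was measured by DTNB-coupled assay. Enzyme and compound were preincubated in phosphate buffer, pH 8.0, for 10 min before the reaction was started.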

Splenic lymphocyte = assay: Immunosuppressive activity in BALB/c mouse splenic lymphocytes co-cultured with C57BL/6 mouse splenic lymphocytes assessed as inhibition of cell proliferation after 72 hrs by mixed lymphocyte reaction assay; format: functional, cell-based
How it was run: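 Stimulator BALB/c splenic lymphocytes (1 × 10⁷ cells/mL) were γ-irradiated with ⁶⁰Co for 7 min. They were co-cultured with fresh C57BL/6 splenic responder lymphocytes and compound at 25, 50 or 100 μM in RPMI 1640 with FCS for 72 h at 37 °C under 5% CO₂. Cells were then pulsed with [³H]thymidine for another 24 h to read proliferation.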

Row | SMILES | CC50 at 72 h [1] [mM] | IC50 [2] [µM] | Activity (Splenic lymphocyte)
1 | COC(=O)C(=O)CCn1cnc2c(N)ncnc21 | > 1 | 194 | Active
2 | COC(=O)[C@@H](O)CCn1cnc2c(N)ncnc21 | > 1 | 21.2 | Active
3 | COC(=O)C(O)CCn1cnc2c(N)ncnc21 (racemic) | > 1 | 24.4 | Active
4 | COC(=O)[C@H](O)CCn1cnc2c(N)ncnc21 | > 1 | 61.3 | Active
